Results: publication PMC5034689 (Molecular Metabolism, 2016)

Experiments:
IP6Ks = conditions: cited from earlier work
Recombinant human IP6K1 [1] = biological target: T1, Recombinant human IP6K1 (Homo sapiens, UniProt Q92551); test: IP6K1 activity assay in vitro, radiochemical assay; format: biochemical; conditions: TNP 1 μM
Outline: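 Recombinant human IP6K1 (100 ng) was incubated 1 h in 20 mM Tris pH 7.4 with 5 mM MgCl2, 2 nmol IP6, [3H]IP6 (130 nCi), 1 mM ATP and 1 mM DTT, plus DMSO or 1 μM test compound. 5-IP7 was resolved by HPLC, with activity expressed relative to DMSO (100%). Run in triplicate.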

lean/CD-fed mice = test: Single dose of TNP in chow; format: in vivo; conditions: single dose 20 mg/kg BW
Outline: (§1)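 Chow-fed lean or DIO mice (n = 4/group) received one 20 mg/kg injection, were fasted 5 h, then given GTT (glucose 2 g/kg i.p., tail-vein glucometer from time 0). Mice were then sacrificed for tissues and cardiac-puncture serum. Insulin was measured by ultra-sensitive ELISA and TAG by a metabolic core. Akt S473 was immunoblotted (T308 also in IWAT), with densitometry n = 3.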

CYP2C9 = CYP2C9 (Homo sapiens, UniProt P11712); test: CYP450 inhibition in human hepatic microsomes, CYP2C9; format: in vitro ADME; conditions: liver microsomes, probe tolbutamide (hydroxylation to hydroxytolbutamide)
[2] = Plasma protein binding, equilibrium dialysis, human; format: in vitro ADME
Outline: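 Binding was measured by rapid equilibrium dialysis in triplicate, starting at 1 μM drug in the plasma chamber against PBS. Plates were shaken 6 h at 37 °C. Samples were matrix-matched to 1:1 plasma:PBS and quantified by LC-MS/MS. Fraction bound = ([plasma] − [PBS])/[plasma].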

PP-IP5K = conditions: cited from earlier work
71 unrelated kinases = conditions: cited from earlier work
DIO mice [3] = test: Single dose of TNP in DIO mice; format: in vivo
Outline: as §1

CYP3A4 = CYP3A4 (Homo sapiens, UniProt P08684); test: CYP450 inhibition in human hepatic microsomes, CYP3A4; format: in vitro ADME; conditions: liver microsomes, probe midazolam (hydroxylation to 1′-hydroxymidazolam)
CYP2D6 = CYP2D6 (Homo sapiens, UniProt P10635); test: CYP450 inhibition in human hepatic microsomes, CYP2D6; format: in vitro ADME; conditions: liver microsomes, probe bufuralol (hydroxylation to 4′-hydroxybufuralol)
Recombinant human IP6K1 [4] = biological target: T1, Recombinant human IP6K1; test: IP6K1 activity assay in vitro, SDS-PAGE assay; format: biochemical; conditions: TNP 1 μM
Outline: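 Recombinant human IP6K1 (100 ng, purified from E. coli) was incubated in 20 mM Tris pH 7.4 with 5 mM MgCl2, 5 nmol IP6, 1 mM ATP and 1 mM DTT. DMSO or 1 μM test compound was added. IP6 conversion to 5-IP7 was resolved and read by SDS-PAGE.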

DIO WT mice = test: Long-term TNP for reversal of DIO in WT mice; format: in vivo
Outline: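 Inbred IP6K1-KO mice (seventh generation) and WT littermates, n = 4/group, received HFD for 8 weeks, then daily injections (10 mg/kg) with continued HFD for 10 weeks. GTT was done at week 5: 5 h fast, glucose 2 g/kg i.p., tail-vein glucometer readings including time 0. After 10 weeks, fat, lean and fluid masses were measured by LF-NMR, and mice were sacrificed after a 5 h fast.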

IP3-3K = conditions: PC12 cells, enhances neurite outgrowth; cited from earlier work
chow-fed male mice = test: Long-term TNP treatment on fertility of chow-fed male mice; format: in vivo; conditions: 10 mg/kg BW daily for 15 weeks, chow-fed WT
Outline: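 Six-week-old chow-fed male mice were injected daily with 10 mg/kg test compound for 4 weeks. They were then used for breeding while injections continued another 11 weeks (15 weeks total). Each male took part in 4 rounds of harem breeding, the last after 14 weeks of treatment.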

DIO mice [5] = test: Short-term TNP treatment of DIO mice; format: in vivo, C57BL6 mice; conditions: 20 mg/kg BW daily
Outline: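 Mice fed HFD for 8 weeks received daily 20 mg/kg test compound with continued HFD (vehicle n = 6, treated n = 8). Food intake was measured after 7 days. GTT (glucose 2 g/kg i.p.) and ITT (insulin 0.75 U/kg i.p.) were done on days 12 and 17 after a 5 h fast. Tissues were taken on day 18. Akt S473 was immunoblotted from RIPA lysates, with densitometry n = 3.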

3T3L1 adipocytes = test: Glycerol assay for lipolysis in adipocytes; format: cell-based; conditions: TNP 1 μM, isoproterenol 10 μM
Outline: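 3T3-L1 preadipocytes were differentiated for 7 days. Adipocytes were pretreated 4 h with DMSO or 1 μM test compound in DMEM with 0.5% fatty-acid-free BSA. Medium was then replaced, with or without isoproterenol (10 μM), and compound was kept on throughout. Glycerol released into the medium was measured with a commercial kit.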

MIN6 cells = conditions: cited from earlier work
[6] = Hepatic microsomal stability, human; format: in vitro ADME; conditions: liver microsomes, pH 7.4
Outline: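 Test compound (1 μM) was incubated with liver microsomes (1 mg/ml) and 1 mM NADPH in 100 mM potassium phosphate, pH 7.4. Aliquots were taken at 0, 5, 10, 20, 40 and 60 min and analysed by LC-MS/MS. Loss of parent was expressed as half-life.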

[7] = 10 mg/kg BW daily, 10 weeks, WT
[8] = 10 mg/kg BW daily, 10 weeks, WT, vs vehicle
[9] = after 5 weeks of TNP treatment, WT

T1 sequence (Q92551 whole entry): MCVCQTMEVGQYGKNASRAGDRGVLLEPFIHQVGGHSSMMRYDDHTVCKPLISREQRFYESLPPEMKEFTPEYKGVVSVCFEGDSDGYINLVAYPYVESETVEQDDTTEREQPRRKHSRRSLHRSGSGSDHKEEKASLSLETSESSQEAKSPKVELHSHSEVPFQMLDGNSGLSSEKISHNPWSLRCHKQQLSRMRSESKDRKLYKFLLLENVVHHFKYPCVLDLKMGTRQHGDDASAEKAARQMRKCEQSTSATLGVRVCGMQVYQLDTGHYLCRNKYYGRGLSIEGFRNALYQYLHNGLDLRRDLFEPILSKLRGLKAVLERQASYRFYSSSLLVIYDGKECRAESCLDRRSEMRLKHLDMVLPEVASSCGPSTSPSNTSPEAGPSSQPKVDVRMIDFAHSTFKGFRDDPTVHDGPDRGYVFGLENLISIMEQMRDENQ
Sequence of CYP3A4 (P08684 whole entry): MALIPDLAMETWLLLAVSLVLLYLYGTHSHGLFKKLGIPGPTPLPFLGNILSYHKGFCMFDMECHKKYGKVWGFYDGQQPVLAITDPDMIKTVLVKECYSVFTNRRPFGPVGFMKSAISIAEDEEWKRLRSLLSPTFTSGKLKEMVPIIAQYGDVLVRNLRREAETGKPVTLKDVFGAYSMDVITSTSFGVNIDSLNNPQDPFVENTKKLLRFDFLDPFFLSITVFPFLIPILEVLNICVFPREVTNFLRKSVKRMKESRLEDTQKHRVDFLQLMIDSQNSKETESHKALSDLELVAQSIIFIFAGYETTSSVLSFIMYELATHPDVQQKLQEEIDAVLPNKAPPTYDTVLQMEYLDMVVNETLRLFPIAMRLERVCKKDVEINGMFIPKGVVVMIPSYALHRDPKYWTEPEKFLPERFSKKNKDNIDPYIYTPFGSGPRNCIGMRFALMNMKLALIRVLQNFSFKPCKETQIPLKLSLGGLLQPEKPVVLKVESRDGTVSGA
Sequence of CYP2D6 (P10635 whole entry): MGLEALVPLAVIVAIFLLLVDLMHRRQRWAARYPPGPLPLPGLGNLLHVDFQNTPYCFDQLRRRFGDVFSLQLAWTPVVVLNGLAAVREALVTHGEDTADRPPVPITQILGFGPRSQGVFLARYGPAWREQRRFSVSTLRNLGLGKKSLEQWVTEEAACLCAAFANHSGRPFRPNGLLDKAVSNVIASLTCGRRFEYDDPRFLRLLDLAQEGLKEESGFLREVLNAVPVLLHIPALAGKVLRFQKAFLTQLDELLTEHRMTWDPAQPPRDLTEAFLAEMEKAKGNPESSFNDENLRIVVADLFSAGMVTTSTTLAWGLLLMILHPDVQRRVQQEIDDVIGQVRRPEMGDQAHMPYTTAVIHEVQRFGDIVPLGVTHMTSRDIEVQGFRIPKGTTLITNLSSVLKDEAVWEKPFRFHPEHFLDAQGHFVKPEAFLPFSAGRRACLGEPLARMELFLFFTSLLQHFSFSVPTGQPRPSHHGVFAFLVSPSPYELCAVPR
Sequence of CYP2C9 (P11712 whole entry): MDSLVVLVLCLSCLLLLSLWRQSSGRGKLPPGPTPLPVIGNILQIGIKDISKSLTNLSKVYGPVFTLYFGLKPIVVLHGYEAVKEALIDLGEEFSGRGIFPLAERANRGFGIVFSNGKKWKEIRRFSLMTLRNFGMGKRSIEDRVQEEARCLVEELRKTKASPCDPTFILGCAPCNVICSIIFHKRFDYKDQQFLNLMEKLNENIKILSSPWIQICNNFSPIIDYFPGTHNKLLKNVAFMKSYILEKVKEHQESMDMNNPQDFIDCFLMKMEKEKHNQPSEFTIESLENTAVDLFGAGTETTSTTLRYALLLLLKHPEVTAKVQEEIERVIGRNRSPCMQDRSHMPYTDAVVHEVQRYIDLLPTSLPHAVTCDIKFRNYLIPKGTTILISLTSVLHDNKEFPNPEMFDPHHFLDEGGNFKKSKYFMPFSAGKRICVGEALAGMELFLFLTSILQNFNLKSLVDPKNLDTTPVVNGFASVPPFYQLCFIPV

SMILES: O=[N+]([O-])c1ccc(CNc2nc(NCc3cccc(C(F)(F)F)c3)nc3[nH]cnc23)cc1 [TNP, N6-(4-nitrobenzyl)-N2-(3-(trifluoromethyl)benzyl)-9H-purine-2,6-diamine]
- Potency on IP6Ks over IP3-3K (IP6Ks): 70 fold
- IP6K1 catalytic activity (Recombinant human IP6K1 [1]): blocks the catalytic activity of IP6K1
- Akt phosphorylation at S473 in liver and EWAT (lean/CD-fed mice): does not alter
- Glucose disposal (GTT) (lean/CD-fed mice): does not influence
- inhibition at 10 μM (CYP2C9): 92%
- fraction unbound at 6 h, 1 μM [2]: 0.083
- Effect on the 1-IP7 generating enzyme PP-IP5K (PP-IP5K): does not influence
- Effect on 71 unrelated kinases (71 unrelated kinases): does not influence
- Blood glucose level (DIO mice [3]; single dose 20 mg/kg BW): significantly reduces
- Glucose tolerance (GTT) (DIO mice [3]; single dose 20 mg/kg BW): significantly improves
- HFD induced increase in serum insulin (DIO mice [3]; single dose 20 mg/kg BW): slightly reduces
- Serum TAG level (DIO mice [3]; single dose 20 mg/kg BW): does not influence
- Serum cholesterol, HDL, and LDL levels (DIO mice [3]; single dose 20 mg/kg BW): slightly reduces
- Increase in Akt S473 phosphorylation in IWAT, soleus muscle and liver (DIO mice [3]; single injection 20 mg/kg BW, phospho S473/total Akt, ImageJ): 2–3 fold
- inhibition at 10 μM (CYP3A4): 98%
- inhibition at 10 μM (CYP2D6): 76%
- IP6K1 activity (Recombinant human IP6K1 [4]): inhibits IP6K1 activity
- Testis morphology (DIO WT mice; 10 mg/kg BW daily, 10 weeks, DIO mice): unaltered
- Serum insulin level (DIO WT mice; 10 mg/kg BW daily, 10 weeks, HFD-fed WT): reduces serum insulin level
- Serum cholesterol level (DIO WT mice; [7]): reduces serum cholesterol level
- UCP1 expression (DIO WT mice; [7]): enhances UCP1 expression
- Liver weight (DIO WT mice; [8]): substantially less
- Total fat mass (QNMR) (DIO WT mice; [8]): significantly less
- Histological morphology and weight of heart and kidney (DIO WT mice; 10 mg/kg BW daily, 10 weeks, vs vehicle): similar
- Reduction in body weight vs vehicle (DIO WT mice; 10 mg/kg BW daily, after 10-week of treatment, WT): ~10 g
- Body weight (DIO WT mice; 10 mg/kg BW daily, after 10 weeks of injection, DIO WT): 36.9 g
- Fasting blood glucose (DIO WT mice; [9]): reduces fasting blood glucose
- Glucose disposal (GTT) (DIO WT mice; [9]): enhances glucose disposal
- CA1 neuronal density (DIO WT mice; long-term TNP treatment, WT and IP6K1-KO mice, stereological analysis): did not significantly alter
- Concentrations at which TNP inhibits IP3-3K (IP3-3K): 20 to 40 µM
- Sterility of males (chow-fed male mice): do not display sterility
- Glucose disposal following glucose injection (GTT) (DIO mice [5]; 12th day): efficient glucose disposal
- Glucose disposal following insulin injection (ITT) (DIO mice [5]; 17th day): disposes glucose more efficiently
- Fatty liver (histology) (DIO mice [5]; 18 days): ameliorates fatty liver
- Serum glycerol levels (DIO mice [5]; 18 days): does not alter
- Serum insulin level (DIO mice [5]; 18 days): not significantly altered
- Serum levels of cholesterol or triglycerides (DIO mice [5]; 18 days): not altered
- Reduction of fat mass by treatment (DIO mice [5]; 18 days, DIO mice, QNMR): ~3 g
- Akt S473 phosphorylation in the IWAT depot, enhancement vs vehicle (DIO mice [5]; 18 days, densitometry): 4 fold
- Serum levels of AST and ALT (DIO mice [5]; 18 days, vs vehicle): less
- UCP1 mRNA expression in the IWAT (DIO mice [5]; 18 days, vs vehicle): higher
- Weight of the EWAT depot (DIO mice [5]; 18 days, vs vehicle): significantly less
- Daily energy intake (DIO mice [5]; after 7 days): does not influence daily energy intake
- Basal or isoproterenol induced lipolysis (glycerol release) (3T3L1 adipocytes): does not influence
- Insulin secretion (MIN6 cells): reduces insulin secretion
- half-life at 1 μM [6]: 32 min
